This passage reports Activity results from ChEMBL document CHEMBL1154792, “chi-Conopeptide pharmacophore development: toward a novel class of norepinephrine transporter inhibitor (Xen2174) for pain” (J Med Chem, 2009).

This assay deals with Sodium-dependent noradrenaline transporter (Homo sapiens, UniProt P23975). In words: Displacement of [3H]nisoxetine from human NET expressed in COS7 cells. It is filed as cell-based. Particulars: COS-7. In outline: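 Membranes from COS-7 cells transfected with human NET were incubated with [3H]nisoxetine (4.3 nM) with or without peptide (1 nM to 100 μM, triplicate) for 1 h at RT. Filter-retained radioactivity was counted by liquid scintillation, and values are given as pIC50. Data are means of 2–5 experiments in triplicate; peptide concentration was set by calibrated HPLC at 214 nm.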
For orientation: Loss of bound radioactivity is the signal in a displacement assay; it reports binding, not function.

Molecules are shown by their SMILES. The source made the active and inactive calls. The calls are words filed in the database; no cut-off is given here.

Sodium-dependent noradrenaline transporter, sequence (P23975 whole entry): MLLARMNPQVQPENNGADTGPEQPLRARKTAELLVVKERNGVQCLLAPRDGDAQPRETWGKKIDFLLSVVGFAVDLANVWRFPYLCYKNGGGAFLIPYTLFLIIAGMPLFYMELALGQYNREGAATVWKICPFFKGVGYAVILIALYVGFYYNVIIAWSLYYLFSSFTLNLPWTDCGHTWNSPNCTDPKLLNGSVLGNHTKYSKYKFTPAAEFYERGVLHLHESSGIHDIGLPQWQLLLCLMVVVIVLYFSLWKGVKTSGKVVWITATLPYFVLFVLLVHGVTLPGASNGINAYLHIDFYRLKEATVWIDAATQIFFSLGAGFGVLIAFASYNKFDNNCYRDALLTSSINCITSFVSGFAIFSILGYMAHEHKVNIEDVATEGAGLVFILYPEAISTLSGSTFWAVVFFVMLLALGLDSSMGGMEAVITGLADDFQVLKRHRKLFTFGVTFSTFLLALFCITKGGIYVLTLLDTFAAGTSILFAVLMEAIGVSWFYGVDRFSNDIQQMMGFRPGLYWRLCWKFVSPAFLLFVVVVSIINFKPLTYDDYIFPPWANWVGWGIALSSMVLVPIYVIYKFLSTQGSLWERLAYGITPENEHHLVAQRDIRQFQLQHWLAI

For `CC(C)C[C@@H]1NC(=O)[C@H](CCCCN)NC(=O)[C@H](Cc2ccc(O)cc2)NC(=O)CNC(=O)C[C@@H]2CSSC[C@H](CC(=O)N[C@@H](Cc3cnc[nH]3)C(=O)N3CC[C@H](O)[C@H]3C(=O)N[C@H](CC(=O)O)CSSC[C@H](NC(=O)[C@@H](NC(=O)CNC(=O)[C@@H]3CCC(=O)N3)C(C)C)CC(=O)N2)NC1=O`, the outcome was inactive.
